Test results as given in ChEMBL document CHEMBL6134766, “Design, synthesis, and evaluation of benzhydrylpiperazine-based novel dual COX-2/5-LOX inhibitors with anti-inflammatory and anti-cancer activity” (RSC Med Chem, 2025).
Activity calls are given as the source filed them. The calls are words filed in the database; no cut-off is given here.

How the values were obtained:
[1] = MRT in male Wistar rat at 10 mg/kg, po measured up to 24 hrs by HPLC analysis; type: ADME, organism-based; settings: in vivo
Method in brief: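 Overnight-fasted male Wistar rats, 200–250 g, single 10 mg kg−1 p.o. in 0.3% sodium CMC; blood at 0, 0.5, 1, 2, 4, 8, 16, 24 h into heparin tubes; plasma MeOH-extracted, HPLC (MeOH:H2O 85:15, 254 nm) against calibration curve; extravascular non-compartmental analysis; mean ± SD (n = 3).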

[2] = Toxicity in fasting Wistar rat assessed as ulcer index at 20 mg/kg, po via gavage treated for 3 days consecutively by H and E staining based analysis (reference value: 0); type: organism-based; settings: in vivo, 72 h, time 3 day
Method in brief: (§1)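 Fasted rats, n = 6/group, gavaged once daily for 3 days in 0.3% Na CMC (vehicle control 0.3% CMC); killed under anaesthesia 6 h after day-3 dose; stomachs saline-washed, mucosa examined with hand lens; ulcer score, index and % ulceration by reported scoring; some stomachs formalin-fixed, H&E stained.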

[3] = biological target: T1, Polyunsaturated fatty acid 5-lipoxygenase (Homo sapiens, UniProt P09917); test: Inhibition of 5-LOX (unknown origin) using arachidonic acid as substrate preincubated for 5 mins followed by substrate addition measured after 10 mins by spectrophotometry
T1 sequence (P09917 whole entry): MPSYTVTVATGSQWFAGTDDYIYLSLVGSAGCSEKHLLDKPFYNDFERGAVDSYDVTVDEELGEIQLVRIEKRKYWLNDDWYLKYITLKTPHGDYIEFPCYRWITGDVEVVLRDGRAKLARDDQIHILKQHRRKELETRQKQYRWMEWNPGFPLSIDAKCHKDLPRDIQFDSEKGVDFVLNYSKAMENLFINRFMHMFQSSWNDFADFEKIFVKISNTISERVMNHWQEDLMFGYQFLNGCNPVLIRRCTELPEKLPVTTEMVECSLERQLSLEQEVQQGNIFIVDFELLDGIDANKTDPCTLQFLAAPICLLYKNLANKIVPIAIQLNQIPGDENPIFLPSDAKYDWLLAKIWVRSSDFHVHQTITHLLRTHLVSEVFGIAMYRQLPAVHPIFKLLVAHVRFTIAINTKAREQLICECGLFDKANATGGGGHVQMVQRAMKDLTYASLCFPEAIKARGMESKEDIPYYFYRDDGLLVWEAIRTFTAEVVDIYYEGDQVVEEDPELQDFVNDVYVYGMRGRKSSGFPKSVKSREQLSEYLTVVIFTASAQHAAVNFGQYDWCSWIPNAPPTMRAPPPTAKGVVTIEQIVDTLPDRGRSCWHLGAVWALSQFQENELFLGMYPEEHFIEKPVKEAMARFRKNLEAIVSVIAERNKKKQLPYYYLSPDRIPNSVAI

[4] = Toxicity in fasting Wistar rat assessed as ulcer score at 10 mg/kg, po via gavage treated for 3 days consecutively by H and E staining based analysis (reference value: 0); type: organism-based; settings: in vivo, 72 h, time 3 day; method in brief: as §1
COLO 205 = test: Cytotoxicity against human COLO 205 cells assessed as growth inhibition incubated for 48 hrs by SRB assay; settings: COLO 205, 48 h
Drosophila = test: Toxicity in wild-type Drosophila assessed as eclosion rate at 50 uM, po via food to female and male flies and measured in F1 generation flies after 15 days; type: organism-based; settings: in vivo, 360 h, time 15 day
Method in brief: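 Ten virgin female and male Oregon R+ flies crossed on food containing compound (1, 10, 50, 100 or 200 μM), held at 24 ± 1 °C; F1 generation followed 15 days; percent eclosion versus untreated controls; Dunnett's multiple comparisons.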

Gastric mucosa = test: Antioxidant activity in gastric mucosal tissue in Wistar rat assessed as increase in GSH level at 20 mg/kg, po; type: functional, organism-based
Method in brief: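 Fasted rats (n = 6/group) gavaged once daily for 3 days in 0.3% Na CMC and sacrificed 6 h after the final dose. Randomly chosen stomachs homogenized in cold PBS pH 7.4 and centrifuged at 1000 rpm for 10 min at 4 °C. Supernatant protein measured by Bradford assay; GSH and nitrate then measured by reported methods.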

[5] = Acute toxicity in female Wistar rat assessed as animal mortality up to 500 mg/kg, po measured for 14 days; type: organism-based; settings: in vivo, 336 h, time 14 day
Method in brief: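 Followed OECD 423 guideline in healthy female Wistar rats weighing 200–250 g. Animals were housed at 25 ± 2 °C and 45–60% RH on a 12 h light/dark cycle, with free access to water and food.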

[6] = biological target: T2, Prostaglandin G/H synthase 1 (Ovis aries, UniProt P05979); test: Inhibition of ovine COX-1 using arachidonic acid as substrate in presence of hemin by TMPD reagent-based colorimetry
T2 sequence (P05979 whole entry): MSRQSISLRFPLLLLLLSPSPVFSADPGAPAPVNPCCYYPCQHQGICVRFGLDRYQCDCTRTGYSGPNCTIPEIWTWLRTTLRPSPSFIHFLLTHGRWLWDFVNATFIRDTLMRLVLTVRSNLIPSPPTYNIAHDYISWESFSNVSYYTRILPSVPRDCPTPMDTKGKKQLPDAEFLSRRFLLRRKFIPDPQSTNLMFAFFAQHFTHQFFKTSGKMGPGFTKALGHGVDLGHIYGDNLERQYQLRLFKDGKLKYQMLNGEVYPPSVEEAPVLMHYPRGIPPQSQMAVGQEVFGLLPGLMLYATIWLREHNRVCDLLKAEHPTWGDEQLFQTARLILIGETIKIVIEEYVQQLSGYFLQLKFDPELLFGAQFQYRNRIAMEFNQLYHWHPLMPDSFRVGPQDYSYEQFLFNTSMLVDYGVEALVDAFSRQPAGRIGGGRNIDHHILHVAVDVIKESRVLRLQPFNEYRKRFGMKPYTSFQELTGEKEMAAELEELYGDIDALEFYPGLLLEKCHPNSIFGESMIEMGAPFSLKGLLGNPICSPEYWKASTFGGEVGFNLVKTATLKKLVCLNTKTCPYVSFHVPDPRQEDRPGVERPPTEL

Rattus norvegicus [7] = test: Cardio-protective activity in ISO-treated Wistar rat assessed as decrease in serum cTn-I level at 20 mg/kg, po by ELISA; type: functional, organism-based
Method in brief: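 ISO 100 mg kg−1 s.c. rat model, oral treatment after ISO, n = 6 per group; serum from retro-orbital blood (4000 rpm, 4 °C, 10 min); cTn-I by commercial kit; mean ± SD.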

Rattus norvegicus [8] = test: Anti-inflammatory activity in carrageenan-induced paw edema Wistar rat model assessed as swelling thickness of paw at 20 mg/kg, po measured after 2 hrs by digital vernier caliper (reference value: 8.65 +/- 0.53 millimeter); type: functional
[9] = AUC (0 to 24 hrs) in male Wistar rat at 10 mg/kg, po measured up to 24 hrs by HPLC analysis; type: ADME, organism-based; settings: in vivo
Method in brief: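 Healthy male Wistar rats (200–250 g, n = 5), fasted overnight, given a single oral dose of 10 mg kg−1 in 0.3% sodium CMC. Blood collected under anaesthesia at 0, 0.5, 1, 2, 4, 8, 16 and 24 h into heparinized tubes. Plasma extracted with MeOH and analysed by HPLC (MeOH:H2O 85:15, detection at 254 nm) against a standard calibration curve. Parameters from a non-compartmental extravascular model.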

Clc1ccc(-c2nnc(CN3CCN(C(c4ccccc4)c4ccc(Cl)cc4)CC3)o2)cc1 (stereo not given)
MRT [1]: 3.42 h
UI [2]: 1.875
IC50 [3]: 7.87 µM
Activity [4]: 0.02
GI50 (COLO 205): 1.22 µM
Activity (Drosophila): > 70%
Activity (Gastric mucosa): Active
Activity [5]: Non-toxic
IC50 [6]: 34.1 µM
Activity (Rattus norvegicus [7]): Active
Activity (Rattus norvegicus [8]): 4.11 mm
AUC [9]: 32.06 µg/mL/h

O=[N+]([O-])c1ccc(-c2nnc(CN3CCN(C(c4ccccc4)c4ccc(Cl)cc4)CC3)o2)cc1 (stereo not given)
UI [2]: 9.37
IC50 [3]: 9.16 µM
Activity [4]: 0.031
Activity (Gastric mucosa): Active
Activity [5]: Non-toxic
IC50 [6]: 41.1 µM
Activity (Rattus norvegicus [7]): Active
Activity (Rattus norvegicus [8]): 4.78 mm
